# From PubChem BioAssay AID463079 (The Scripps Research Institute Molecular Screening Center, 2010)
# Out of some 330,000 compounds screened, about 2,000 (0.61%) were called active.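 How the source made its calls: active means inhibition above that plate's mean sample inhibition plus 3 SD (cut at about 26% in these data); inactive means the rest.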 Only a selection was taken, and actives are over-represented in it overall.
# Assay: ATP-evoked calcium signal inhibitors, parental CHO, primary screen, counter-screen for OX1R antagonist project, cell-based, fluorescence, Fluo-8 calcium dye (AID 463079);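 further: 0% = ATP-challenged DMSO wells and 100% = DMSO wells without ATP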
# Settings: parental CHO-K1, ATP-induced calcium, Fluo-8 fluorescence; at 5.6 µM; active compounds read high
# Outline: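 Test system: untransfected parental CHO cell line; also added: ATP stimulus; dosing: 5.6 µM, single dose; signal: calcium-sensitive Fluo-8 fluorescence; measure: percent inhibition of ATP-evoked calcium rise, normalized to controls; benchmarks: low control ATP plus DMSO, high control DMSO only; replication: one well per compound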
row,SMILES,inhibition
1,CN(C)S(=O)(=O)c1cc(C(=O)N2CCC(C(=O)O)(c3ccccc3)CC2)ccc1Cl,-3.89% (inactive)
2,O=C1NC(=O)C(CCc2ccccn2)(Cc2cccc(Cl)c2Cl)C(=O)N1c1ccc(Br)cc1 (stereo not given),-47.9% (inactive)
3,COC(=O)N(c1ccc(OC)cc1)P1(=S)OCCC(C)O1 (stereo not given),-5.5% (inactive)
4,O=C1C2(Cl)C3(Cl)C4(Cl)C(Cl)(Cl)C5(Cl)C3(Cl)C1(Cl)C5(Cl)C24Cl (stereo not given),48.6% (active)
5,Cc1cccc(OP(=O)(Oc2cccc(C)c2)OC(c2ccccc2)C(F)(F)F)c1 (stereo not given),43% (active)
6,Nc1ccc([N+](=O)[O-])cc1,-2.28% (inactive)
7,CCN(CC)P(=O)(Oc1cccc(C)c1)N(CC)CC,-16.2% (inactive)
8,O=C(CSC1c2ccccc2-c2ccccc21)N/N=C/c1ccccc1,-10.8% (inactive)
9,ClC(Cl)(Cl)c1ccccc1,2.74% (inactive)
10,CN1CCC(N(C)Cc2cccnc2)CC1,-10.6% (inactive)
11,CCOC(=O)c1c(C)c(C(=O)N2CCC3(CC2)OCCO3)c(C)n1CC,-3.29% (inactive)
12,c1ccc(CC2CCCCN2)cc1 (stereo not given),-2.34% (inactive)
13,CC1=C(C(=O)Nc2ccccc2)S(=O)(=O)CCO1,-5.31% (inactive)
14,CCN(CC)C(=O)c1ccc(NC(=O)c2cc(-n3cnnc3)ccc2Cl)cc1,-4.65% (inactive)
15,CCCCCCCCCCCCn1ccc(=N)cc1,40% (active)
